Data taken from PubChem BioAssay.
Active and inactive are the calls of the source.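 How the source made its calls, unless noted: active means viability at or under a set limit in both replicates, limit being median viability minus 3 SD (cut at about 48% in these data, passing the limit was not always enough); inconclusive means at or under the limit in just one replicate; inactive means at or above the limit in both replicates.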

Tests used:
[1] = reducers of endogenous Her2 protein level, primary screen, SKBR3 breast tumor cells, AlphaScreen, ATP viability (AID 461;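 active means Her2 level under about 52% in both replicate screens, with viability over 70% of control, limit read from the data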;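 on Her2 level: lower value means less Her2 protein in the cells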;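 on viability: percent of carrier control wells set as 100% viability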); settings: 18-24 h, measured here: SKBR3 viability, ATP luminescence, at 10 µM
[2] = molecular target: Receptor tyrosine-protein kinase erbB-2 (Homo sapiens) (UniProt P04626); assay: as above; settings: 18-24 h, at 10 µM, stronger effect = lower value
Chain of Receptor tyrosine-protein kinase erbB-2 (Homo sapiens) (P04626 whole entry, looked up): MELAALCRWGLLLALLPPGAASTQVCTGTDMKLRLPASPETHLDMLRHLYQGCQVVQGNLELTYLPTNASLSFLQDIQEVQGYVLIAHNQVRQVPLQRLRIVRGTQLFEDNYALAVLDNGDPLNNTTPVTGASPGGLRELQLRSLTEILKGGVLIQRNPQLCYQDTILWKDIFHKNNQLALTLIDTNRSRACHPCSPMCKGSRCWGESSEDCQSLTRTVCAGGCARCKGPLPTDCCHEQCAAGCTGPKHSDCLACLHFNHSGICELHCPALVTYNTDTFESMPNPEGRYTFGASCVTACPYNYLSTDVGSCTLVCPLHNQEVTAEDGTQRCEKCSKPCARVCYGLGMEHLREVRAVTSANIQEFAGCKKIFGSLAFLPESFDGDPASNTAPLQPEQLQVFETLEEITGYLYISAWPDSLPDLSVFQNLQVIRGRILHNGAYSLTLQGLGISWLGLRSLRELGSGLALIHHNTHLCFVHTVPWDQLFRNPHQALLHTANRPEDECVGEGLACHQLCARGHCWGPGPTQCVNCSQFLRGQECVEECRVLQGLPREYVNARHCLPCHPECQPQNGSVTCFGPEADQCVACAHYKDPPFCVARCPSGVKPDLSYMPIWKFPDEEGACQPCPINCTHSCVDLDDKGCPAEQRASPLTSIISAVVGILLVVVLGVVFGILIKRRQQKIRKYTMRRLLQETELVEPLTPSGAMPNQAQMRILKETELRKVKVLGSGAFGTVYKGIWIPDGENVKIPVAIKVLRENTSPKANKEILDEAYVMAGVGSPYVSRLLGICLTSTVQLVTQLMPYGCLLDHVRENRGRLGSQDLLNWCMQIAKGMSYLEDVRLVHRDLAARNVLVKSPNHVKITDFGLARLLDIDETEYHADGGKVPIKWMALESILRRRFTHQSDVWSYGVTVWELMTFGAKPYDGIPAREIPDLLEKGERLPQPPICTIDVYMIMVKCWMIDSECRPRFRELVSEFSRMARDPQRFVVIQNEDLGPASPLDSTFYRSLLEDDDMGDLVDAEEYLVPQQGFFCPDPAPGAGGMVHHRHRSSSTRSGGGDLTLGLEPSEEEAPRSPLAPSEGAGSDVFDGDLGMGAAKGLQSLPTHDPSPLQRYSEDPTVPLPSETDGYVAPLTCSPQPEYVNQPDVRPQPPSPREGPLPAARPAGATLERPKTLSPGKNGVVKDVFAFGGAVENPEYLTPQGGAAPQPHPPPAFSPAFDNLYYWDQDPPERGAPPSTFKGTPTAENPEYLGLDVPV

[3] = SK-BR-3 cell growth inhibitors, pilot screen, 24 h, human (AID 572;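 active means viability at or below 10% of carrier control in both of two separate runs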;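 further: compound exposure lasted between 18 and 24 h rather than exactly 24 h; 100% = carrier-treated control wells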); settings: SK-BR-3 viability, CellTiter-Glo luminescence, at 10 µM, stronger effect = lower value
[4] = HUVEC growth inhibition – cell-based, human, primary screen (AID 575;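 active means viability at or below 30% in both replicate assays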;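 further: 100% = median of untreated cell wells with 0.1% DMSO on each plate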); settings: HUVEC proliferation, CellTiter-Glo luminescence, 72 h; at 10 µM; stronger effect = lower value
Procedure, shortened: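 Test system – primary HUVEC, no more than 12 passages · Dosing – one dose, 10 µM final, 0.1% DMSO · Times – 72 h treatment at 37 °C · Measured by – ATP-based CellTiter-Glo luminescent read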

[5] = growth inhibitors of H69AR lung tumor, primary screen, human, duplicate replicates (AID 580); settings: H69AR lung tumor cells viability, ATP luminescence, 72 h; at 10 µM; stronger effect = lower value;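 further: 100% = mean luminescence of untreated wells and 0% = no signal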
[6] = reversal of MRP1-mediated doxorubicin resistance, pilot screen, H69AR cells, doxorubicin co-treatment (AID 601;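 active means viability loss from added drug above about 55%, and viability with drug at most 40%, in both replicates, limit read from the data, passing the limit was not always enough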); settings: CellTiter-Glo, 72 h, at 10 µM; for differential viability (reversal): stronger effect = higher value
[7] = 384-well plate pilot, post-Golgi transport modulator project, inhibition of yeast transport mutant growth (AID 636; in the data active means inhibition above about 31%); settings: absorbance 615 nm, about 18 h, stronger effect = higher value
[8] = growth suppression of yeast trafficking mutant, preliminary HTS, modulators of trafficking downstream of Golgi apparatus project, 1536-format plate, OD 615 nm (AID 637; in the data active means inhibition above about 30%); settings: yeast transport mutant growth, absorbance 615 nm, 18 h; stronger effect = higher value
[9] = H69AR cells + 2 uM doxorubicin, measured here: viability with 2 uM doxorubicin, stronger effect = lower value
[10] = H69AR cells, compound alone cytotoxicity

SMILES | viability [1] [%] | Her2 level [2] | viability [3] | viability [4] | viability [5] | differential viability (reversal) ([6]; H69AR cells + 2 uM doxorubicin) | viability [6, 9] [%] | viability [6, 10] [%] | inhibition [7] | inhibition [8]
c1ccc2c(c1)CC(N1CCCCC1)c1ccccc1N2 (stereo not given) | 79.5 | 91% (inactive) | 79.5% (inactive) | 90.1% (inactive) | 91.5% (inactive) | 4.69% (inactive) | 86.8 | 91.5 | -1.82% (inactive) | -3.93% (inactive)
Cc1cccc(NS(=O)(=O)c2cc(C(=O)OCC(=O)Nc3cc(C)on3)ccc2C)c1 | 93 | 86% (inactive) | 93% (inactive) | 77.7% (inactive) | 112% (inactive) | 10.1% (inactive) | 102 | 112 | -2.8% (inactive) | -2.26% (inactive)
Cc1ccc(C(C(=O)NC(C)(C)C)N(C(=O)c2csnn2)c2cccc(F)c2)o1 (stereo not given) | 83.5 | 97% (inactive) | 83.5% (inactive) | 103% (inactive) | 92.8% (inactive) | 1.6% (inactive) | 91.2 | 92.8 | -3.6% (inactive) | 24.4% (inactive)
Cc1nnc(NC(=O)Nc2cccc(Cl)c2)s1 | 86 | 89.5% (inactive) | 86% (inactive) | 76.8% (inactive) | 63% (inactive) | -21% (inactive) | 84.1 | 63 | -6.18% (inactive) | -4.03% (inactive)
Cn1c(=O)c2c(nc(NCCCO)n2CCc2ccccc2)n(C)c1=O | 94 | 138% (inactive) | 94% (inactive) | 93.7% (inactive) | 87.1% (inactive) | -2.35% (inactive) | 89.4 | 87.1 | 5.45% (inactive) | -2.83% (inactive)
O=C(CSc1nnc(Cn2cnc3ccccc32)o1)c1ccccc1 | 124 | 86.5% (inactive) | 124% (inactive) | 61.8% (inactive) | 73.3% (inactive) | -9.91% (inactive) | 83.2 | 73.3 | -6.84% (inactive) | 3.49% (inactive)
CCOC(=O)N1CCC2(CC1)CC(=O)c1c(ccc3oc(C(=O)O)c(C)c13)O2 | 118 | 96% (inactive) | 118% (inactive) | 111% (inactive) | 92.3% (inactive) | 3.56% (inactive) | 88.7 | 92.3 | -0.79% (inactive) | -4.55% (inactive)
CCOc1ccc(S(=O)(=O)Nc2ccccc2C(=O)Nc2ccccc2N2CCOCC2)cc1 | 104 | 97.5% (inactive) | 104% (inactive) | 74.5% (inactive) | 93.4% (inactive) | 2.71% (inactive) | 90.7 | 93.4 | -6.67% (inactive) | 3.06% (inactive)
CCCn1cc(SCC(=O)NCc2ccco2)c2ccccc21 | 98.5 | 90% (inactive) | 98.5% (inactive) | 92.3% (inactive) | 94% (inactive) | 15.4% (inactive) | 78.6 | 94 | -5.47% (inactive) | 0.48% (inactive)
O=C(C1CCN(S(=O)(=O)N2CCC3(CC2)OCCO3)CC1)N1CCOCC1 | 98 | 114% (inactive) | 98% (inactive) | 99.4% (inactive) | 94.1% (inactive) | 3.86% (inactive) | 90.3 | 94.1 | 0.92% (inactive) | 7.38% (inactive)
O=C(O)CC1=C(O)C(=O)N(c2ccccc2)C1c1ccccc1 (stereo not given) | 102 | 107% (inactive) | 102% (inactive) | 96.9% (inactive) | 102% (inactive) | 7.7% (inactive) | 94.1 | 102 | -1.49% (inactive) | -0.49% (inactive)
COCCN1CCN(c2c(C)c(C)nc3cc(-c4cccc(OC)c4)nn23)CC1 | 100 | 83.5% (inactive) | 100% (inactive) | 91.1% (inactive) | 95.4% (inactive) | 12.7% (inactive) | 82.7 | 95.4 | -5.45% (inactive) | -1.43% (inactive)
CCOC(=O)CSC1=C(C#N)C(=O)NC2(CCCCC2)S1 | 108 | 106% (inactive) | 108% (inactive) | 100% (inactive) | 108% (inactive) | 12.1% (inactive) | 95.9 | 108 | -6.16% (inactive) | -5.24% (inactive)
c1ccn2c(SCc3cn4ccsc4n3)nnc2c1 | 104 | 93.5% (inactive) | 104% (inactive) | 104% (inactive) | 110% (inactive) | 14% (inactive) | 95.7 | 110 | -8.49% (inactive) | 3.49% (inactive)
CN(Cc1cccs1)c1ncnc2sccc12 | 112 | 78.5% (inactive) | 112% (inactive) | 70.7% (inactive) | 92.4% (inactive) | -0.54% (inactive) | 93 | 92.4 | -4.87% (inactive) | 1.27% (inactive)
O=C(Nc1ccccc1)N(CCN1CCOCC1)Cc1ccccc1F | 106 | 103% (inactive) | 106% (inactive) | 92.2% (inactive) | 92.3% (inactive) | -16% (inactive) | 108 | 92.3 | 2.11% (inactive) | 1.64% (inactive)

SMILES | viability [1] [%] | Her2 level [2] | viability [3] | viability [4] | viability [5] | differential viability (reversal) ([6]; H69AR cells + 2 uM doxorubicin) | viability [6, 9] [%] | viability [6, 10] [%] | inhibition [7] | inhibition [8]
COCCN1Cc2cccc(C(=O)Nc3cccnc3)c2C1=O | 106 | 81% (inactive) | 106% (inactive) | 102% (inactive) | 93.5% (inactive) | -4.91% (inactive) | 98.4 | 93.5 | -6.71% (inactive) | 1.9% (inactive)
COc1cccc(C2=Nn3c(nnc3-c3ccccc3O)SC2)c1 | 100 | 61% (inactive) | 100% (inactive) | 89.4% (inactive) | 67.2% (inactive) | -18.5% (inactive) | 85.7 | 67.2 | -3.16% (inactive) | -2.83% (inactive)
COc1ccc2c(c1OC)C(=O)N(c1ccc3c(c1)CCC3)C2=O | 96.5 | 100% (inactive) | 96.5% (inactive) | 90.3% (inactive) | 107% (inactive) | 12.6% (inactive) | 94.9 | 107 | -3.07% (inactive) | 25.7% (inactive)
CC1CC(=O)C2=C(C1)OC(N)=C(C#N)C2c1coc2ccccc2c1=O (stereo not given) | 108 | 88.5% (inactive) | 108% (inactive) | 95.1% (inactive) | 97.3% (inactive) | 10.6% (inactive) | 86.7 | 97.3 | -7.33% (inactive) | 2.26% (inactive)
Cc1cc(NC(=O)Cn2cnc3c2c(=O)n(C)c(=O)n3C)n(-c2ccccc2)n1 | 116 | 93% (inactive) | 116% (inactive) | 117% (inactive) | 108% (inactive) | 8.22% (inactive) | 99.3 | 108 | -7.97% (inactive) | 0.83% (inactive)
O=C(Nc1ccc(CN2CCCCC2)cc1)c1ccc2c(c1)OCO2 | 80.5 | 75% (inactive) | 80.5% (inactive) | 98.8% (inactive) | 91.6% (inactive) | 11.9% (inactive) | 79.7 | 91.6 | -2.5% (inactive) | -4.44% (inactive)
O=C(c1ccc2ccccc2n1)N1CCN(c2ccccc2)CC1 | 88.5 | 86% (inactive) | 88.5% (inactive) | 100% (inactive) | 112% (inactive) | 13.8% (inactive) | 98.6 | 112 | -4.19% (inactive) | -3.61% (inactive)
CC(C)(C)NC(=O)COC(=O)c1ccc(O)cc1 | 100 | 104% (inactive) | 100% (inactive) | 103% (inactive) | 98.9% (inactive) | -3.93% (inactive) | 103 | 98.9 | -2.99% (inactive) | -1.27% (inactive)
O=C(CN(CCc1ccccc1)C(=O)CN1C(=O)COc2ccccc21)NCc1ccco1 | 88.5 | 87.5% (inactive) | 88.5% (inactive) | 102% (inactive) | 78.6% (inactive) | 0.605% (inactive) | 78 | 78.6 | -0.65% (inactive) | -1.15% (inactive)
COc1cc(CN(C)CC(=O)c2[nH]c(C)c(C(C)=O)c2C)ccc1OC(F)F | 104 | 82.5% (inactive) | 104% (inactive) | 97.3% (inactive) | 85% (inactive) | 6.44% (inactive) | 78.6 | 85 | -5.2% (inactive) | -5.08% (inactive)
CC(C)(C)NCc1cc2ccccc2[nH]c1=O | 90 | 74.5% (inactive) | 90% (inactive) | 99.1% (inactive) | 93.2% (inactive) | 9.9% (inactive) | 83.3 | 93.2 | -9.05% (inactive) | -2.5% (inactive)
CCn1c(SCC(=O)c2ccc(OC)cc2)nnc1C(C)NC(=O)c1ccc(OC)cc1 (stereo not given) | 93 | 106% (inactive) | 93% (inactive) | 85.7% (inactive) | 88.2% (inactive) | -3.72% (inactive) | 91.9 | 88.2 | -1.2% (inactive) | -8.41% (inactive)
Cc1cc(=O)n(-c2ccc3ccccc3n2)[nH]1 | 105 | 101% (inactive) | 105% (inactive) | 53.6% (inactive) | 73.4% (inactive) | -2.73% (inactive) | 76.2 | 73.4 | -5.73% (inactive) | 11.1% (inactive)
COC(=O)c1[nH]c2ccccc2c1NC(=O)CN1CCC(C(N)=O)(N2CCCCC2)CC1 | 96 | 97.5% (inactive) | 96% (inactive) | 101% (inactive) | 93.2% (inactive) | 5.43% (inactive) | 87.8 | 93.2 | 1.58% (inactive) | 0.49% (inactive)
CC(=Nc1ccc(C)c(C)c1)C1=C(O)CCC1=O | 102 | 88.5% (inactive) | 102% (inactive) | 95.1% (inactive) | 94.7% (inactive) | 12% (inactive) | 82.8 | 94.7 | -3.73% (inactive) | -2.46% (inactive)
CCOc1ccc(NCc2nnc(SCC(=O)Nc3cc(C)on3)n2-c2ccccc2OC)cc1 | 106 | 79% (inactive) | 106% (inactive) | 41.7% (inactive) | 13.1% (active) | -19% (inactive) | 32.1 | 13.1 | -4.8% (inactive) | 2.86% (inactive)
